Source: ChEMBL document CHEMBL4261484, “Design, synthesis and anticonvulsant-analgesic activity of new N-[(phenoxy)alkyl]- and N-[(phenoxy)ethoxyethyl]aminoalkanols” (Medchemcomm, 2017)
The source made the active and inactive calls.

Key:
[1] = system: Mus musculus; experiment: Toxicity in mouse at 100 mg/kg, ip measured during maximal electroshock seizure test; assay type: organism-based; conditions: in vivo
[2] = system: Mus musculus; experiment: Neurotoxicity in mouse assessed as motor impairment at 30 mg/kg, ip measured for one min by rotarod test; assay type: toxicity, organism-based; conditions: in vivo, 1 min
Method in brief: (§1)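 Mice trained on an accelerating rotarod, then tested at least 24 h later after ip pretreatment, on a rod turning at 10 rpm. Neurotoxicity was scored as failure to stay on the rod for one minute. Read-out is mice impaired over mice tested.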

[3] = system: Mus musculus; experiment: Neurotoxicity in mouse assessed as motor impairment at 100 mg/kg, ip measured for one min by rotarod test; assay type: toxicity, organism-based; conditions: in vivo, 1 min; method in brief: as §1
[4] = system: Mus musculus; experiment: Anticonvulsant activity in mouse assessed as protection against maximal electroshock-induced seizures at 100 mg/kg, ip; assay type: functional, organism-based
Method in brief: (§2)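 Mice dosed ip; maximal seizures induced by auricular electroshock (25 mA, 500 V, 50 Hz, 0.2 s). Endpoint: hind-limb tonic extension; animals without it scored protected. Read-out is number protected over number tested.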

[5] = system: Mus musculus; experiment: Toxicity in mouse at 30 mg/kg, ip measured during maximal electroshock seizure test; assay type: organism-based; conditions: in vivo
[6] = system: Mus musculus; experiment: Anticonvulsant activity in ip dosed mouse assessed as protection against maximal electroshock-induced seizures; assay type: functional
Method in brief: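 Mice were dosed ip. Maximal seizures were induced by auricular electrodes (25 mA, 500 V, 50 Hz, 0.2 s). Absence of hind-limb tonic extension counted as protection. […] Motor impairment was scored on a 10 rpm rotarod, giving TD50 the same way.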

[7] = system: Mus musculus; experiment: Toxicity in mouse at 20 mg/kg, ip measured during maximal electroshock seizure test; assay type: organism-based; conditions: in vivo
[8] = system: Mus musculus; experiment: Toxicity in mouse at 10 mg/kg, ip measured during maximal electroshock seizure test; assay type: organism-based; conditions: in vivo
[9] = Protection index, ratio of TD50 for neurotoxicity in ip dosed mouse by rotarod test to ED50 for anticonvulsant activity in mouse by maximal electroshock seizure test; assay type: toxicity, organism-based; conditions: in vivo, read-out: Ratio TD50/ED50
[10] = system: Mus musculus; experiment: Toxicity in mouse at 15 mg/kg, ip measured during maximal electroshock seizure test; assay type: organism-based; conditions: in vivo
[11] = Neurotoxicity in ip dosed mouse assessed as motor impairment measured for one min by rotarod test; assay type: toxicity, organism-based; conditions: in vivo; method in brief: as §1
[12] = system: Mus musculus; experiment: Anticonvulsant activity in mouse assessed as protection against maximal electroshock-induced seizures at 20 mg/kg, ip; assay type: functional, organism-based; method in brief: as §2
[13] = system: Mus musculus; experiment: Anticonvulsant activity in mouse assessed as protection against maximal electroshock-induced seizures at 30 mg/kg, ip; assay type: functional, organism-based; method in brief: as §2
[14] = system: HepG2; experiment: Cytotoxicity against human HepG2 cells assessed as effect on cell viability at 10 to 250 uM after 24 hrs by MTT assay; assay type: cell-based; conditions: hepg2, 24 h
Method in brief: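 HepG2 cells grown in MEM with 10% FBS (37 °C, 5% CO2) and seeded at 1 × 10^4. After overnight culture, exposed to 10–250 μM for 24 h. MTT for 3 h, formazan dissolved, OD 570 nm. Viability is % of control ± SEM from three independent experiments.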

[15] = Cytotoxicity against mouse CRL-2541 cells assessed as effect on cell viability at 10 to 250 uM after 24 hrs by MTT assay; assay type: cell-based
[16] = system: Mus musculus; experiment: Analgesic activity in mouse assessed as decrease in time of paw licking during phase 2 at 21 mg/kg, ip measured for 15 to 30 mins by formalin test relative to control; assay type: functional; parameters: scale not given: the % may be the effect or the level left
Method in brief: (§3)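 Formalin test in mice: 20 μL of 5% formalin injected intraplantarly into the right hind paw. Each mouse was observed alone in a glass beaker for 30 min. Time (s) spent licking or biting the injected paw was recorded at 0–5 min (acute phase) and 15–30 min (inflammatory phase).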

[17] = system: Mus musculus; experiment: Toxicity in mouse assessed as effect on spontaneous activity at 21 mg/kg, ip measured for 30 mins by photoresistor actometer relative to control; assay type: organism-based; conditions: in vivo, 0.5 h
Method in brief: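 Mice dosed ip; locomotor activity by photoresistor actometers counting light-beam interruptions. Each mouse was habituated 30 min in a cage, then crossings were counted over a 30 min session. Data are mean ± SEM and % change vs control; unpaired t test.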

[18] = system: Mus musculus; experiment: Neurotoxicity in mouse assessed as motor impairment by measuring loss of coordination at 21 mg/kg, ip measured for 60 secs by chimney test relative to control; assay type: toxicity, organism-based; conditions: in vivo, 1 min
Method in brief: (§4)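 Mice dosed ip; trained, selected animals placed in a horizontal tube 25 cm long and 2.5 cm in diameter, then tube reversed so mice must climb out backward. Read-outs: escape time (s) ± SEM and % animals losing coordination versus control. Unpaired t test.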

[19] = system: Mus musculus; experiment: Anticonvulsant activity in mouse assessed as current strength required to induce tonic hind-limb extension in 50% of the animals at 10 mg/kg, ip by maximal electroshock seizure threshold test (reference value: 6.05 to 8.13 mA); assay type: functional
[20] = system: Mus musculus; experiment: Anticonvulsant activity in mouse assessed as protection against subcutaneous pentylenetetrazole-induced seizures by measuring latency time of tonic seizures at 100 mg/kg, ip measured for 30 mins post pentylenetetrazole challenge at 0.5 hrs after compound dosing (reference value: 562.8 to 614.9 secs); assay type: functional
[21] = system: Mus musculus; experiment: Anticonvulsant activity in mouse assessed as increase in electroconvulsive threshold at 10 mg/kg, ip by maximal electroshock seizure threshold test relative to control; assay type: functional
[22] = system: Mus musculus; experiment: Analgesic activity in mouse assessed as decrease in time of paw licking during phase 1 at 21 mg/kg, ip measured for 5 mins by formalin test relative to control; assay type: functional; parameters: scale not given: the % may be the effect or the level left; method in brief: as §3
[23] = system: HepG2; experiment: Cytotoxicity against human HepG2 cells assessed as effect on cell viability at 10 to 250 uM after 24 hrs by neutral red assay; assay type: cell-based; conditions: hepg2, 24 h
Method in brief: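 HepG2 cells seeded at 5 × 10^4 per well, then after 24 h given medium with 10–250 μM for 24 h. Viability by neutral red staining, OD 570 nm. Results are % of control ± SEM, three independent experiments.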

[24] = system: Mus musculus; experiment: Anticonvulsant activity in mouse assessed as protection against subcutaneous pentylenetetrazole-induced seizures at 100 mg/kg, ip measured for 30 mins post pentylenetetrazole challenge at 0.5 hrs after compound dosing relative to control; assay type: functional
[25] = system: Mus musculus; experiment: Neurotoxicity in mouse assessed as motor impairment by measuring time of escaping from chimney at 21 mg/kg, ip measured for 60 secs (reference value: 8.87 +/- 1.79 secs); assay type: toxicity, organism-based; conditions: in vivo, 1 min; method in brief: as §4

CC[C@H](CO)NCCCCOc1cc(C)ccc1Cl
Activity [1]: Non-Toxic
Activity [2]: Non-Toxic
Activity [3]: Toxic
Activity [4]: Active
Activity [5]: Non-Toxic

Cc1cccc(C)c1OCCOCCNCC(O)c1ccccc1 (racemic)
Activity [1]: Non-Toxic
ED50 [6]: 13 mg/kg
Activity [7]: Non-Toxic
Activity [8]: Non-Toxic
selectivity ratio [9]: 2.76
Activity [10]: Non-Toxic
TD50 at 1 min [11]: 36 mg/kg
Activity [4]: Active
Activity [12]: Active

Cc1ccc(Cl)c(OCCN[C@H]2CC[C@H](O)CC2)c1
Activity [3]: Toxic

CC[C@@H](CO)NCCOc1c(C)cccc1C
selectivity ratio [9]: 4.55

CCC(CO)NCCOCCOc1cc(C)ccc1Cl (racemic)
Activity [2]: Non-Toxic
Activity [3]: Toxic
Activity [4]: Active

CC[C@@H](CO)NCCCCOc1cc(C)ccc1Cl
Activity [1]: Non-Toxic
Activity [3]: Toxic
Activity [13]: inactive
Activity [4]: Active
Activity [5]: Non-Toxic

Cc1cccc(Cl)c1OCCCCN[C@H]1CCCC[C@@H]1O.Cl (racemic)
Activity [1]: Toxic
Activity [3]: Toxic

CCC(CO)NCCCCOc1cc(C)ccc1Cl (racemic)
Activity [1]: Non-Toxic
Activity [2]: Non-Toxic
Activity [3]: Toxic
Activity [4]: Active
Activity [5]: Non-Toxic

Cc1cccc(C)c1OCC(C)N (configuration not stated) [MEXILETINE]
ED50 [6]: 20 mg/kg

Cc1cc(C)c(OCCCN2CCC(O)CC2)c(C)c1
Activity [1]: Non-Toxic
Activity [14]: Non-Toxic
Activity [15]: Non-Toxic
Activity [16]: 4.87%
Activity [17]: 19.76%
Activity [18]: 0%
Activity [19]: 9.15 mA
Time [20]: 275.4 s
Activity [21]: 12.55%
Activity [22]: 27.01%
Activity [23]: Non-Toxic
Activity [4]: Active
Activity [24]: inactive
Time [25]: 6.5 s

CC(C)NCC(O)COc1cccc2ccccc12 (configuration not stated) [PROPRANOLOL]
ED50 [6]: 15 mg/kg

Cc1cccc(Cl)c1OCCCCN[C@H]1CC[C@H](O)CC1
Activity [1]: Non-Toxic
ED50 [6]: 41.1 mg/kg
selectivity ratio [9]: 1.22
TD50 at 1 min [11]: 50 mg/kg
Activity [4]: Active
